{"source": "ChEMBL document CHEMBL3046353", "about": "“Synthesis and fungicidal activity of some 5-membered heterocyclic derivatives containing benzimidazoles” (1993)", "key": {"Schoenoplectus acutus [1]": {"system": "Schoenoplectus acutus", "assay": "Pre-emergence herbicidal activity against Schoenoplectus acutus (hardstem bulrush)", "assay_type": "functional, organism-based"}, "Avena sativa [2]": {"system": "Avena sativa", "assay": "Pre-emergence herbicidal activity against Avena sativa", "assay_type": "functional, organism-based"}, "Abutilon theophrasti [3]": {"system": "Abutilon theophrasti", "assay": "Pre-emergence herbicidal activity against Abutilon theophrasti (velvetleaf)", "assay_type": "functional, organism-based"}, "Schoenoplectus acutus [4]": {"system": "Schoenoplectus acutus", "assay": "Herbicidal activity against Schoenoplectus acutus (hardstem bulrush) under paddy conditions", "assay_type": "functional, organism-based"}, "Culex pipiens pallens": {"system": "Culex pipiens pallens", "assay": "Insecticidal activity against Culex pipiens pallens (mosquito) at 3 to 5 ppm", "assay_type": "functional, organism-based"}, "Convolvulaceae [5]": {"system": "Convolvulaceae", "assay": "Herbicidal activity against Convolvulaceae (morning glory family) under paddy conditions", "assay_type": "functional, organism-based"}, "Echinochloa crus-galli [6]": {"system": "Echinochloa crus-galli", "assay": "Pre-emergence herbicidal activity against Echinochloa crus-galli (barnyard grass)", "assay_type": "functional, organism-based"}, "Oryza sativa [7]": {"system": "Oryza sativa", "assay": "Herbicidal activity against Oryza sativa (rice) under paddy conditions", "assay_type": "functional, organism-based"}, "Spodoptera litura": {"system": "Spodoptera litura", "assay": "Insecticidal activity against Spodoptera litura", "assay_type": "functional, organism-based"}, "Avena sativa [8]": {"system": "Avena sativa", "assay": "Post-emergence herbicidal activity against Avena sativa", "assay_type": "functional, organism-based"}, "Oryza sativa [9]": {"system": "Oryza sativa", "assay": "Pre-emergence herbicidal activity against Oryza sativa (rice)", "assay_type": "functional, organism-based"}, "Schoenoplectus acutus [10]": {"system": "Schoenoplectus acutus", "assay": "Post-emergence herbicidal activity against Schoenoplectus acutus (hardstem bulrush)", "assay_type": "functional, organism-based"}, "Echinochloa crus-galli [11]": {"system": "Echinochloa crus-galli", "assay": "Post-emergence herbicidal activity against Echinochloa crus-galli (barnyard grass)", "assay_type": "functional, organism-based"}, "Abutilon theophrasti [12]": {"system": "Abutilon theophrasti", "assay": "Post-emergence herbicidal activity against Abutilon theophrasti (velvetleaf)", "assay_type": "functional, organism-based"}, "Sagittaria latifolia [13]": {"system": "Sagittaria latifolia", "assay": "Post-emergence herbicidal activity against Sagittaria latifolia (broadleaf arrowhead)", "assay_type": "functional, organism-based"}, "Avena sativa [14]": {"system": "Avena sativa", "assay": "Herbicidal activity against Avena sativa under paddy conditions", "assay_type": "functional, organism-based"}, "Tetranychus cinnabarinus": {"system": "Tetranychus cinnabarinus", "assay": "Insecticidal activity against Tetranychus cinnabarinus (carmine spider mite)", "assay_type": "functional, organism-based"}, "Convolvulaceae [15]": {"system": "Convolvulaceae", "assay": "Post-emergence herbicidal activity against Convolvulaceae (morning glory family)", "assay_type": "functional, organism-based"}, "Sagittaria latifolia [16]": {"system": "Sagittaria latifolia", "assay": "Pre-emergence herbicidal activity against Sagittaria latifolia (broadleaf arrowhead)", "assay_type": "functional, organism-based"}, "Rhizoctonia solani": {"system": "Rhizoctonia solani", "assay": "Fungicidal activity against Rhizoctonia solani at 500 ppm after 7 days by poisoned food technique", "assay_type": "functional", "conditions": "168 h, read-out: GI", "procedure,_shortened": "(§1)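 Cultures kept on potato dextrose agar. Each compound, dissolved in acetone, was added to potato dextrose agar at a final 500 ppm (w/v) (poisoned food technique). A disc cut from the periphery of a seven-day-old culture was inoculated onto each set. Control sets held potato dextrose agar only. The read-out is percentage inhibition of fungal growth relative to control.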"}, "Echinochloa crus-galli [17]": {"system": "Echinochloa crus-galli", "assay": "Herbicidal activity against Echinochloa crus-galli (barnyard grass) under paddy conditions", "assay_type": "functional, organism-based"}, "Oryza sativa [18]": {"system": "Oryza sativa", "assay": "Post-emergence herbicidal activity against Oryza sativa (rice)", "assay_type": "functional, organism-based"}, "Convolvulaceae [19]": {"system": "Convolvulaceae", "assay": "Pre-emergence herbicidal activity against Convolvulaceae (morning glory family)", "assay_type": "functional, organism-based"}, "Musca domestica": {"system": "Musca domestica", "assay": "Insecticidal activity against Musca domestica (house fly)", "assay_type": "functional, organism-based"}, "Helminthosporium": {"system": "Helminthosporium", "assay": "Fungicidal activity against Helminthosporium oryzae at 500 ppm after 7 days by poisoned food technique", "assay_type": "functional", "conditions": "168 h, read-out: GI", "procedure,_shortened": "as §1"}, "Sagittaria latifolia [20]": {"system": "Sagittaria latifolia", "assay": "Herbicidal activity against Sagittaria latifolia (broadleaf arrowhead) under paddy conditions", "assay_type": "functional, organism-based"}}, "note": "Calls of active or inactive are those of the source. The rule behind the calls is not given here.", "data": [{"smiles": "c1ccc(-c2nnc(SCc3nc4ccccc4[nH]3)o2)cc1", "values": [{"measurement": "Activity", "setting": "Schoenoplectus acutus [1]", "value": "inactive"}, {"measurement": "Activity", "setting": "Avena sativa [2]", "value": "inactive"}, {"measurement": "Activity", "setting": "Abutilon theophrasti [3]", "value": "inactive"}, {"measurement": "Activity", "setting": "Schoenoplectus acutus [4]", "value": "inactive"}, {"measurement": "Activity", "setting": "Culex pipiens pallens", "value": "Active"}, {"measurement": "Activity", "setting": "Convolvulaceae [5]", "value": "inactive"}, {"measurement": "Activity", "setting": "Echinochloa crus-galli [6]", "value": "inactive"}, {"measurement": "Activity", "setting": "Oryza sativa [7]", "value": "inactive"}, {"measurement": "Activity", "setting": "Spodoptera litura", "value": "inactive"}, {"measurement": "Activity", "setting": "Avena sativa [8]", "value": "inactive"}, {"measurement": "Activity", "setting": "Oryza sativa [9]", "value": "inactive"}, {"measurement": "Activity", "setting": "Schoenoplectus acutus [10]", "value": "inactive"}, {"measurement": "Activity", "setting": "Echinochloa crus-galli [11]", "value": "inactive"}, {"measurement": "Activity", "setting": "Abutilon theophrasti [12]", "value": "inactive"}, {"measurement": "Activity", "setting": "Sagittaria latifolia [13]", "value": "inactive"}, {"measurement": "Activity", "setting": "Avena sativa [14]", "value": "inactive"}, {"measurement": "Activity", "setting": "Tetranychus cinnabarinus", "value": "inactive"}, {"measurement": "Activity", "setting": "Convolvulaceae [15]", "value": "inactive"}, {"measurement": "Activity", "setting": "Sagittaria latifolia [16]", "value": "inactive"}, {"measurement": "inhibition of growth at 500 ppm", "setting": "Rhizoctonia solani", "value": 65.2, "unit": "%"}, {"measurement": "Activity", "setting": "Echinochloa crus-galli [17]", "value": "inactive"}, {"measurement": "Activity", "setting": "Oryza sativa [18]", "value": "inactive"}, {"measurement": "Activity", "setting": "Convolvulaceae [19]", "value": "inactive"}, {"measurement": "Activity", "setting": "Musca domestica", "value": "inactive"}, {"measurement": "inhibition of growth at 500 ppm", "setting": "Helminthosporium", "value": 73.5, "unit": "%"}, {"measurement": "Activity", "setting": "Sagittaria latifolia [20]", "value": "inactive"}]}, {"smiles": "c1ccc2[nH]c(CSc3nnc(-c4ccncc4)s3)nc2c1", "values": [{"measurement": "Activity", "setting": "Schoenoplectus acutus [1]", "value": "inactive"}, {"measurement": "Activity", "setting": "Avena sativa [2]", "value": "inactive"}, {"measurement": "Activity", "setting": "Abutilon theophrasti [3]", "value": "inactive"}, {"measurement": "Activity", "setting": "Schoenoplectus acutus [4]", "value": "inactive"}, {"measurement": "Activity", "setting": "Culex pipiens pallens", "value": "Active"}, {"measurement": "Activity", "setting": "Convolvulaceae [5]", "value": "inactive"}, {"measurement": "Activity", "setting": "Echinochloa crus-galli [6]", "value": "inactive"}, {"measurement": "Activity", "setting": "Oryza sativa [7]", "value": "inactive"}, {"measurement": "Activity", "setting": "Spodoptera litura", "value": "inactive"}, {"measurement": "Activity", "setting": "Avena sativa [8]", "value": "inactive"}, {"measurement": "Activity", "setting": "Oryza sativa [9]", "value": "inactive"}, {"measurement": "Activity", "setting": "Schoenoplectus acutus [10]", "value": "inactive"}, {"measurement": "Activity", "setting": "Echinochloa crus-galli [11]", "value": "inactive"}, {"measurement": "Activity", "setting": "Abutilon theophrasti [12]", "value": "inactive"}, {"measurement": "Activity", "setting": "Sagittaria latifolia [13]", "value": "inactive"}, {"measurement": "Activity", "setting": "Avena sativa [14]", "value": "inactive"}, {"measurement": "Activity", "setting": "Tetranychus cinnabarinus", "value": "inactive"}, {"measurement": "Activity", "setting": "Convolvulaceae [15]", "value": "inactive"}, {"measurement": "Activity", "setting": "Sagittaria latifolia [16]", "value": "inactive"}, {"measurement": "inhibition of growth at 500 ppm", "setting": "Rhizoctonia solani", "value": 21.3, "unit": "%"}, {"measurement": "Activity", "setting": "Echinochloa crus-galli [17]", "value": "inactive"}, {"measurement": "Activity", "setting": "Oryza sativa [18]", "value": "inactive"}, {"measurement": "Activity", "setting": "Convolvulaceae [19]", "value": "inactive"}, {"measurement": "Activity", "setting": "Musca domestica", "value": "inactive"}, {"measurement": "inhibition of growth at 500 ppm", "setting": "Helminthosporium", "value": 54.5, "unit": "%"}, {"measurement": "Activity", "setting": "Sagittaria latifolia [20]", "value": "inactive"}]}, {"smiles": "Nn1c(SCc2nc3ccccc3[nH]2)nnc1-c1ccccc1", "values": [{"measurement": "Activity", "setting": "Schoenoplectus acutus [1]", "value": "inactive"}, {"measurement": "Activity", "setting": "Avena sativa [2]", "value": "inactive"}, {"measurement": "Activity", "setting": "Abutilon theophrasti [3]", "value": "inactive"}, {"measurement": "Activity", "setting": "Schoenoplectus acutus [4]", "value": "inactive"}, {"measurement": "Activity", "setting": "Culex pipiens pallens", "value": "Active"}, {"measurement": "Activity", "setting": "Convolvulaceae [5]", "value": "inactive"}, {"measurement": "Activity", "setting": "Echinochloa crus-galli [6]", "value": "inactive"}, {"measurement": "Activity", "setting": "Oryza sativa [7]", "value": "inactive"}, {"measurement": "Activity", "setting": "Spodoptera litura", "value": "inactive"}, {"measurement": "Activity", "setting": "Avena sativa [8]", "value": "inactive"}, {"measurement": "Activity", "setting": "Oryza sativa [9]", "value": "inactive"}, {"measurement": "Activity", "setting": "Schoenoplectus acutus [10]", "value": "inactive"}, {"measurement": "Activity", "setting": "Echinochloa crus-galli [11]", "value": "inactive"}, {"measurement": "Activity", "setting": "Abutilon theophrasti [12]", "value": "inactive"}, {"measurement": "Activity", "setting": "Sagittaria latifolia [13]", "value": "inactive"}, {"measurement": "Activity", "setting": "Avena sativa [14]", "value": "inactive"}, {"measurement": "Activity", "setting": "Tetranychus cinnabarinus", "value": "inactive"}, {"measurement": "Activity", "setting": "Convolvulaceae [15]", "value": "inactive"}, {"measurement": "Activity", "setting": "Sagittaria latifolia [16]", "value": "inactive"}, {"measurement": "inhibition of growth at 500 ppm", "setting": "Rhizoctonia solani", "value": 74.5, "unit": "%"}, {"measurement": "Activity", "setting": "Echinochloa crus-galli [17]", "value": "inactive"}, {"measurement": "Activity", "setting": "Oryza sativa [18]", "value": "inactive"}, {"measurement": "Activity", "setting": "Convolvulaceae [19]", "value": "inactive"}, {"measurement": "Activity", "setting": "Musca domestica", "value": "inactive"}, {"measurement": "inhibition of growth at 500 ppm", "setting": "Helminthosporium", "value": 92.5, "unit": "%"}, {"measurement": "Activity", "setting": "Sagittaria latifolia [20]", "value": "inactive"}]}, {"smiles": "Cc1ccc2[nH]c(CSc3nnc(-c4ccc(Cl)cc4)o3)nc2c1", "values": [{"measurement": "Activity", "setting": "Schoenoplectus acutus [1]", "value": "inactive"}, {"measurement": "Activity", "setting": "Avena sativa [2]", "value": "inactive"}, {"measurement": "Activity", "setting": "Abutilon theophrasti [3]", "value": "inactive"}, {"measurement": "Activity", "setting": "Schoenoplectus acutus [4]", "value": "inactive"}, {"measurement": "Activity", "setting": "Culex pipiens pallens", "value": "Active"}, {"measurement": "Activity", "setting": "Convolvulaceae [5]", "value": "inactive"}, {"measurement": "Activity", "setting": "Echinochloa crus-galli [6]", "value": "inactive"}, {"measurement": "Activity", "setting": "Oryza sativa [7]", "value": "inactive"}, {"measurement": "Activity", "setting": "Spodoptera litura", "value": "inactive"}, {"measurement": "Activity", "setting": "Avena sativa [8]", "value": "inactive"}, {"measurement": "Activity", "setting": "Oryza sativa [9]", "value": "inactive"}, {"measurement": "Activity", "setting": "Schoenoplectus acutus [10]", "value": "inactive"}, {"measurement": "Activity", "setting": "Echinochloa crus-galli [11]", "value": "inactive"}, {"measurement": "Activity", "setting": "Abutilon theophrasti [12]", "value": "inactive"}, {"measurement": "Activity", "setting": "Sagittaria latifolia [13]", "value": "inactive"}, {"measurement": "Activity", "setting": "Avena sativa [14]", "value": "inactive"}, {"measurement": "Activity", "setting": "Tetranychus cinnabarinus", "value": "inactive"}, {"measurement": "Activity", "setting": "Convolvulaceae [15]", "value": "inactive"}, {"measurement": "Activity", "setting": "Sagittaria latifolia [16]", "value": "inactive"}, {"measurement": "inhibition of growth at 500 ppm", "setting": "Rhizoctonia solani", "value": 100, "unit": "%"}, {"measurement": "Activity", "setting": "Echinochloa crus-galli [17]", "value": "inactive"}, {"measurement": "Activity", "setting": "Oryza sativa [18]", "value": "inactive"}, {"measurement": "Activity", "setting": "Convolvulaceae [19]", "value": "inactive"}, {"measurement": "Activity", "setting": "Musca domestica", "value": "inactive"}, {"measurement": "inhibition of growth at 500 ppm", "setting": "Helminthosporium", "value": 100, "unit": "%"}, {"measurement": "Activity", "setting": "Sagittaria latifolia [20]", "value": "inactive"}]}]}
